The text below walks through data of ChEMBL document CHEMBL4825663 (J Med Chem, 2021).

A short description of data set [1]: Neurotoxicity in Sprague-Dawley rat assessed as reduction in nociceptive threshold at 6 mg/kg, iv measured after day 5, 7, 11 and 14. Format: toxicity, organism-based. The following applies: in vivo. The procedure, abridged: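 Healthy rats received IV paclitaxel (Taxol) at 0 (vehicle), 3 or 6 mg/kg, four times at 2-day intervals (cumulative 12 or 24 mg/kg), n = 5/group. Paw pressure threshold (mmHg to elicit response, back paws) was measured by Randall–Selitto test. Data were analysed by one-way ANOVA, then Dunnett's test versus control.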

Data set [2] can be described thus: Drug distribution in Beagle dog bile. The data set is classed as ADME, tissue-based, Canis lupus familiaris. The settings on record: in vivo.
Data set [3] concerns the target T1, Solute carrier family 22 member 6 (Homo sapiens, UniProt Q4U2R8).
T1 sequence (Q4U2R8 whole entry): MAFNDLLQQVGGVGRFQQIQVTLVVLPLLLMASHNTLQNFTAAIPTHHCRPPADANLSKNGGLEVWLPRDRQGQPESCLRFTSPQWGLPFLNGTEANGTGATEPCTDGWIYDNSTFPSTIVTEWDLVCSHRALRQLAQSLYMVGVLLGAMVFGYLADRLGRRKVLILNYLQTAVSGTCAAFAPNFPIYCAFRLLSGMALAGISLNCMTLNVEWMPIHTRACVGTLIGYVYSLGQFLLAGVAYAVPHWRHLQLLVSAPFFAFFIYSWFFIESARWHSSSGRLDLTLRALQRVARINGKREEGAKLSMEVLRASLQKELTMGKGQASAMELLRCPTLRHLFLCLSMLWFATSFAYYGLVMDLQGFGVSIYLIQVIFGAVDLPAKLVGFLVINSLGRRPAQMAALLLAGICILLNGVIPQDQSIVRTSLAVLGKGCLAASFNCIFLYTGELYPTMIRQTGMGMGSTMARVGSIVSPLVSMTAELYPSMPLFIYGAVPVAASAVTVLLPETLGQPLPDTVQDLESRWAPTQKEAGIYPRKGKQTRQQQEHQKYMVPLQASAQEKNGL
Description: Inhibition of human OAT1 assessed as reduction in intracellular probe substrate accumulation upto 100 uM by microplate scintillation counter analysis relative to control. The data set is classed as cell-based. Put shortly: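 Cellular uptake-inhibition assays used Chinese hamster ovary, HEK293 or MDCKII cells stably expressing the respective human SLC transporter, run alongside the corresponding control cells. Inhibitor was tested at concentrations up to 100 μM.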

For the compound `CC(=O)O[C@H]1C(=O)[C@@]2(C)[C@H]([C@H](OC(=O)c3ccccc3)[C@]3(O)C[C@H](OC(=O)[C@H](O)[C@@H](NC(=O)c4ccccc4)c4ccccc4)C(C)=C1C3(C)C)[C@]1(OC(C)=O)CO[C@@H]1C[C@@H]2O` [PACLITAXEL], the Activity result in data set [1] is given as “Toxic”.

Turning to `COc1cc2c(cc1OC)CN(CCc1ccc(-n3nnc(-c4cc(OC)c(OC)cc4NC(=O)c4cc(=O)c5ccccc5o4)n3)cc1)CC2`, the Drug uptake entry in data set [2] is given as “Active”. In data set [3], the “inhibition (INH)” value was less than 50%.
